TPT1 inhibitor: Candida albicans TPT1 enzyme inhibitors, primary screen, biochemical, fluorescence polarization; recombinant caTPT1, FP RNA substrate dephosphorylation; inhibition, % at 5 µM; 0.81% of 300,000 active; AID 1962, 2009;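 active = inhibition above the mean of all tested compounds plus 3 SD, set per screening campaign, cut at about 24% in these data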
CSN inh: inhibitors of CSN-mediated cullin deneddylation, primary screen, biochemical, fluorescence polarization, uHTS; inhibition, % at 12.5 µM; 0.38% of 360,000 active; COP9 signalosome complex subunit 5 (Homo sapiens), Q92905; Purified CSN, SCF-Nedd8-OG deneddylation;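 active = pattern-corrected inhibition above about 35%, with an unprinted fluorescence ratio check between 0.5 and 1.5, limit read from the data, passing the limit was not always enough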
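Assay system: purified human Csn5 enzyme expressed in HEK293T cells; measure: % inhibition; also added: SCFSkp2-Nedd8OG substrate at 10 nM final; technique: fluorescence polarization; times: reaction 90 min, room temperature; medium: Tris buffer pH 7.5, NaCl, DTT, Tween-20, trehalose, ovalbumin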
IDE act: human IDE activators in live cells, primary screen, fluorescence polarization, HEK cells, FAbeta-B substrate; activation, % at 5.96 µM; 0.073% of 340,000 active; Insulin-degrading enzyme (Homo sapiens), P14735; FAbeta-B cleavage; 0% vehicle, 100% cell-free pure enzyme wells; AID 493087, 2011;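 active = activation above the mean of all tested compounds plus 3 SD, set per screening campaign, cut at about 17% in these data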
IDE inh: human IDE inhibitors in live cells, primary screen, fluorescence polarization, HEK cells, FAbetaB substrate; Insulin-degrading enzyme (Homo sapiens), P14735; FAbetaB cleavage; inhibition, % at 5.59 µM; 0.41% of 320,000 active;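 active = percent inhibition above the average of all tested compounds plus 3 SD, set per screening campaign, cut at about 16% in these data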;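 note: IDE supplied by intact live HEK cells; FP after avidin binding of uncleaved biotin substrate so inhibition keeps polarization high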
HNF4A DNA FP: change in binding of human HNF4A to DNA, primary screen, biochemical, fluorescence polarization, FITC-DNA. 1 h. 0.3% of 360,000 active. Hepatocyte nuclear factor 4-alpha (Homo sapiens), P41235. activity change, % at 10 µM. AID 1224865, 2016; in the data active = activity change above about 30%, passing the limit was not always enough
Rpn11 inh: Rpn11 (PSMD14) deubiquitinase inhibitors, primary screen, biochemical, fluorescence polarization, uHTS; AID 588493, 2011; inhibition, % at 20 µM; 0.59% of 360,000 active; human 26S proteasome, Ub4-pepOG fluorescence polarization; 20S core pre-blocked with epoxomicin; 26S proteasome non-ATPase regulatory subunit 14 (Homo sapiens), O00487;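 active = inhibition at 20 µM, scaled to each plate's controls, above about 33%, limit read from the data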
Target sequence (O00487 whole entry, looked up): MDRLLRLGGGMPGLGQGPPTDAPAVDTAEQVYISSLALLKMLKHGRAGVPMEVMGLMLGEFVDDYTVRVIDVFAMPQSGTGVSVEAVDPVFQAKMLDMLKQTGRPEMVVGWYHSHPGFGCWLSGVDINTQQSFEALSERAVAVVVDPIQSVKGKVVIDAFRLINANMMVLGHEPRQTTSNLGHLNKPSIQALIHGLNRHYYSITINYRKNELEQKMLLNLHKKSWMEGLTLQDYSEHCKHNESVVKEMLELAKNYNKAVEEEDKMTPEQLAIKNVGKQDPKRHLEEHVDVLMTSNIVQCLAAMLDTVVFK
caTPT1 confirm: Candida albicans TPT1 inhibitors, confirmation, biochemical, fluorescence polarization, triplicate. shares compounds with TPT1 inhibitor. recombinant caTPT1, RNase T1 coupled. inhibition, % at 5 µM. 74% of 2,400 active. AID 2149, 2009;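 active = inhibition above the primary screen limit, the mean inhibition of all tested compounds plus 3 SD, cut at about 25% in these data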
RNase T1 counter: RNase T1 inhibitors, counter-screen for TPT1 inhibitor project, biochemical, fluorescence polarization; inhibition, % at 5 µM; 83% of 2,400 active; RNase T1 cleavage, 1536-well; shares compounds with TPT1 inhibitor;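 active = inhibition above the solvent-only control well mean plus 3 SD, limit set per screening run, cut at about 23% in these data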;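 note: inhibitors block cleavage so intact labeled substrate keeps polarization high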
Target sequence (P00651 whole entry, looked up): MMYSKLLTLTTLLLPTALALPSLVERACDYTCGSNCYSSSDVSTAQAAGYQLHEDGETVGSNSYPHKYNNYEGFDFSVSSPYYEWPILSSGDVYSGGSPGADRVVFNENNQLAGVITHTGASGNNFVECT
IDE cell inh cf: human IDE inhibitors in live cells, confirmation, fluorescence polarization, HEK cells, FAbetaB substrate; shares compounds with IDE inh; FAbetaB cleavage; inhibition, % at 5.59 µM; 51% of 1,200 active; AID 435028, 2010;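 active = mean inhibition across triplicate wells above the cutoff set by the earlier primary insulin-degrading enzyme screen, cut at about 16% in these data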
HEK cytotox: cytotoxicity in HEK cells, cytotoxicity control for IDE inhibitor project, cell-based, luminescence; inhibition, % at 5.59 µM; 28% of 1,200 active; shares compounds with IDE inh; HEK293 cytotoxicity, ATP luminescence; in the data active = inhibition above about 22%
Rpn11 inh conf: Rpn11 (PSMD14) deubiquitinase inhibitors, confirmation, biochemical, fluorescence polarization, single concentration. shares compounds with Rpn11 inh. purified human 26S proteasome, Ub4-pepOG fluorescence polarization; proteasome pretreated with epoxomicin. inhibition, % at 20 µM. 29% of 1,900 active
MMP-2 counter: MMP-2 enzyme inhibition, confirmation, counter-screen for RPN11 inhibitor project, biochemical, fluorescence, single concentration. shares compounds with Rpn11 inh. recombinant MMP-2, FRET peptide cleavage fluorescence. inhibition, % at 20 µM. 4% of 1,900 active. AID 602330, 2012;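 note: human MMP-2 activated beforehand with APMA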
Thrombin inh: bovine thrombin protease inhibition, confirmation, counter-screen for Rpn11 inhibitor project, biochemical, fluorescence polarization, single concentration | shares compounds with Rpn11 inh | 13% of 1,900 active | bovine thrombin cleavage of Ub4-pepOG | inhibition, % at 20 µM;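 active = mean inhibition at least 40% at 20 µM, or signal 3 deviations below plate average, so some actives read negative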
HNF4a DNA conf: change in HNF4A binding to DNA, retest, confirmation, biochemical, fluorescence polarization, FITC-DNA; AID 1224897, 2016; activity change, % at 12.5 µM; 99% of 210 active; shares compounds with HNF4A DNA FP; 1 h; call rule not given here
A number is an active result; . = inactive; / = not tested or not shown. An excerpt weighted towards active compounds, which were near 1.7% of everything screened. Cut-off read from the data, not from the text of the source, unless noted: active = inhibition above about 40%; inactive = the rest.

SMILES	TPT1 inhibitor	CSN inh	IDE act	IDE inh	HNF4A DNA FP	Rpn11 inh	IDE cell inh cf	HEK cytotox	others
Cc1cc(C)n(CCNC(=O)c2cc(COc3ccc(F)cc3Cl)on2)n1	.	.	.	.	.	.	/	/
COCCNC(=O)Nc1ccc2nc(-c3cccs3)c(-c3cccs3)nc2c1	.	.	.	.	.	.	/	/
CCOc1ccc(Cl)cc1-c1cc(C(=O)NCCOC)[nH]n1	/	.	/	/	.	.	/	/
CC(=O)Oc1c(-c2ccc(Br)o2)oc2ccccc2c1=O	.	.	.	57	.	.	74	.
O=C1CSC(=S)N1N=Cc1c(F)cccc1Cl	/	.	/	/	.	.	/	/
COc1ccc(C2NN=C(c3c[nH]c4ccccc34)C2O)cc1 (stereo not given)	73	.	.	.	57	94	/	/	caTPT1 confirm=65;RNase T1 counter=78;HNF4a DNA conf=89
CSc1nsc(/C=C/Nc2ccc(C(=O)O)cc2)c1C#N	30.5	.	.	.	48.9	67.9	/	/	caTPT1 confirm=42.6;RNase T1 counter=52.7;Rpn11 inh conf=53.2;MMP-2 counter=.;Thrombin inh=41.7;HNF4a DNA conf=45.2
Cc1ccc(-n2c(SCC(=O)N3CCOCC3)nnc2-c2cccnc2)cc1C	.	.	.	19	.	.	.	.
CCOc1ccc2cc(/C=C/C(=O)c3ccco3)c(Cl)nc2c1	37.2	.	.	.	34.2	/	/	/	caTPT1 confirm=57.3;RNase T1 counter=68.4;HNF4a DNA conf=35.6
O=C(C[C@@H]1CC[C@H](NS(=O)(=O)c2ccccc2F)[C@@H](CO)O1)NCCCN1CCOCC1	/	.	/	/	.	/	/	/
CCN(CC)C(=O)CSC(Nc1ccc(F)cc1)=C(C#N)C#N	39.7	.	.	.	37.4	/	/	/	caTPT1 confirm=40.5;RNase T1 counter=51.5;HNF4a DNA conf=62.0
COc1cc(NC(C)CCCNC(C)C)c2ncccc2c1OC (stereo not given)	/	.	.	/	.	.	/	/
Cc1ccc(-n2c(SCC(=O)N3CCOCC3)nnc2-c2cccnc2)cc1	.	.	.	.	.	.	/	/
CN(/C=C/C(=C/C=[N+](C)c1ccccc1)OCCCS(=O)(=O)[O-])c1ccccc1	.	.	.	.	.	/	/	/
CN(C)c1cc[n+](CC(=O)c2ccc(-c3ccccc3)cc2)cc1	.	.	.	22	.	.	23	83
O=C(CSc1nnc(-c2cccnc2)n1-c1ccccc1)N1CCN(c2ccc(F)cc2)CC1	.	.	.	21	.	.	.	.
C=CCn1c(SCc2nc3sc(C(=O)O)c(C)c3c(=O)[nH]2)nnc1-c1ccc(F)cc1	.	.	.	.	.	.	/	/
Cc1cccc(Cl)c1NC(=O)N1CCN(c2ccnc3cc(Cl)ccc23)CC1	.	.	.	24	.	.	.	.
COC(=O)c1sccc1NC(=O)c1cc(OC)cc(OC)c1	.	.	.	.	.	.	/	/
CCN1CCc2c(sc(NC(=O)c3ccc4ccccc4c3)c2C(N)=O)C1	65.3	.	.	.	38.1	/	/	/	caTPT1 confirm=80.2;RNase T1 counter=89.0;HNF4a DNA conf=65.1
COc1ccccc1-c1noc2c1C(=O)N(Cc1cn(C3CCCC3)nn1)CC2	/	.	/	/	.	/	/	/
N#C/C(=C/c1cc(Cl)c(O)c(Cl)c1)C(=O)N1CCCCC1	.	.	.	.	.	.	/	/
N#CCc1nc2ccc(S(=O)(=O)N3CCOCC3)cc2s1	85.1	49.4	.	45.6	51.8	/	.	.	caTPT1 confirm=62.4;RNase T1 counter=76.2;HNF4a DNA conf=54.5
O=C(Nc1cc(F)ccc1F)N1CCN(c2ccnc3cc(Cl)ccc23)CC1	.	.	.	22	.	.	.	.
O=c1c2ccccc2c(/C=N/c2nnc(Cc3ccccc3)s2)c(O)n1-c1ccc(Cl)cn1	25	41	.	.	86	/	/	/	caTPT1 confirm=154;RNase T1 counter=146;HNF4a DNA conf=95
SMILES	TPT1 inhibitor	CSN inh	IDE act	IDE inh	HNF4A DNA FP	Rpn11 inh	IDE cell inh cf	HEK cytotox	others
COc1ccc(O)c(C(=O)c2coc(=N)c(C(=O)Nc3ccc(SC(F)F)cc3)c2)c1	63.5	55.8	.	20.3	44.1	/	38.0	24.5	caTPT1 confirm=75.2;RNase T1 counter=78.0;HNF4a DNA conf=64.8
O=C(Nc1ccc(N2CCN(c3ccc(C(F)(F)F)cn3)CC2)nc1)c1cccs1	.	.	.	17	.	.	.	31
NC(=O)C1CCN(c2ccc3c(c2)S(=O)(=O)c2ccccc2C3=O)CC1	31	.	.	.	47	/	/	/	caTPT1 confirm=38;RNase T1 counter=48;HNF4a DNA conf=67
COc1ccc(CNC(=O)/C=C/[C@H]2O[C@@H](n3cc(C)c(=O)[nH]c3=O)C[C@@H]2O)cc1	/	.	/	/	.	.	/	/
CCCCNC(=O)N1CCN(c2ccnc3cc(Cl)ccc23)CC1	.	.	.	19	.	.	.	.
CC1CCN(c2ccc3c(c2)S(=O)(=O)c2ccccc2C3=O)CC1	65	.	.	.	58	/	/	/	caTPT1 confirm=80;RNase T1 counter=88;HNF4a DNA conf=71
